Bounds are passed on as bounds.

In the first assay the test system is L1210. Nature of the assay: In-vivo antitumor activity against mouse L1210 cells at 25 mg/kg. In kind it is functional.
Conditions: not given
The gist of the method: (§1)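 Leukemia L1210 in vivo; compound given as a single dose on day 1 only, with dose in mg/kg. Read-out is life span of treated versus control animals, expressed as T/C %.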
As usually defined, the T/C is the ratio of treated to control. For the molecule `CN(N=O)C(=O)N[C@H]1[C@@H](O)[C@H](n2ccc(N)nc2=O)O[C@@H]1CO`, the T/C turned out to be 110%.

Test system in the next assay: not listed separately
Nature of the assay: Cytotoxicity against human Hep2 cells. Format: functional. Conditions: HEp-2, read-out: ED50 (the source's name). The gist of the method: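 H.Ep-2 cultures; ED50 taken as the concentration that holds growth of treated cells to 50% of untreated controls.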
Regarding `CNC(=O)N[C@H]1[C@@H](O)[C@H](n2cnc3c(N)ncnc32)O[C@@H]1CO`, the EC50 is over 60 µM.
Consider `CN(N=O)C(=O)N[C@H]1[C@@H](O)[C@H](n2cnc3c(N)ncnc32)O[C@@H]1CO`, for which the EC50 was over 60 µM.
With `CN(N=O)C(=O)N[C@H]1[C@@H](O)[C@H](n2ccc(N)nc2=O)O[C@@H]1CO`, the EC50 is over 50 µM.
Regarding `CN(N=O)C(=O)NC[C@H]1O[C@@H](n2cnc3c(N)ncnc32)[C@H](O)[C@@H]1O`, the EC50 is 40 µM.
In the case of `CN(N=O)C(=O)N[C@H]1[C@@H](O)[C@H](n2cnc3c(N)nc(Cl)nc32)O[C@@H]1CO`, the EC50 was over 50 µM.
For `CN(N=O)C(=O)N[C@H]1[C@@H](O)[C@H](n2ccc(=O)[nH]c2=O)O[C@@H]1CO`, the EC50 was over 60 µM.
Take `CNC(=O)NC[C@H]1O[C@@H](n2cnc3c(N)ncnc32)[C@H](O)[C@@H]1O`: the EC50 was over 60 µM.
Still for that read-out and setting: as for `CN(N=O)C(=O)NC[C@H]1O[C@@H](n2ccc(N)nc2=O)[C@H](O)[C@@H]1O`, the figure is over 50 µM; as for `CN(N=O)C(=O)NC[C@H]1O[C@@H](n2ccc(=O)[nH]c2=O)[C@H](O)[C@@H]1O`, over 50 µM; as for `CNC(=O)N[C@H]1[C@@H](O)[C@H](n2ccc(N)nc2=O)O[C@@H]1CO`, over 60 µM.
With `CNC(=O)N[C@H]1[C@@H](O)[C@H](n2cnc3c(N)nc(Cl)nc32)O[C@@H]1CO`, the EC50 was over 50 µM.

Another assay relates to L1210. The experiment in a line: In-vivo antitumor activity against mouse L1210 cells at 100 mg/kg. Format: functional.
Conditions: not given
The gist of the method:
as §1
With `CN(N=O)C(=O)N[C@H]1[C@@H](O)[C@H](n2cnc3c(N)ncnc32)O[C@@H]1CO`, the T/C was 123%.
On to `CN(N=O)C(=O)N[C@H]1[C@@H](O)[C@H](n2ccc(=O)[nH]c2=O)O[C@@H]1CO`, for which the T/C is listed as 122%.

For another assay, the system named is L1210. Nature of the assay: In-vivo antitumor activity against mouse L1210 cells at 200 mg/kg. Format: functional.
Conditions: not given
The gist of the method:
as §1
In turn, `CN(N=O)C(=O)NC[C@H]1O[C@@H](n2cnc3c(N)ncnc32)[C@H](O)[C@@H]1O` had a T/C of 106%.
In turn, `CNC(=O)NC[C@H]1O[C@@H](n2cnc3c(N)ncnc32)[C@H](O)[C@@H]1O` registered a T/C of 98%.

A further assay deals with L1210. Nature of the assay: Cytotoxicity against mouse L1210 cells. In kind it is functional. Conditions: read-out: ED50 (the source's name).
In the case of `Cc1cn([C@H]2C[C@H](NC(=O)N(C)N=O)[C@@H](CO)O2)c(=O)[nH]c1=O`, the EC50 came to 1 µM.
